This passage reports Ki results from ChEMBL document CHEMBL1145100, “Structure-activity relationship of imidazo[1,2-a]pyridines as ligands for detecting beta-amyloid plaques in the brain” (J Med Chem, 2003).

Structures are written as SMILES.

The assay concerns the target Amyloid-beta precursor protein (Homo sapiens, UniProt P05067). Nature of the assay: Inhibition constant against [125I]-7 (TZDM) binding to Amyloid beta 1-40 aggregates. The gist of the method: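 Abeta40 peptide aggregated at 0.5 mg/mL in pH 7.4 buffer (10 mM sodium phosphate, 1 mM EDTA), 37 °C for 36-42 h with shaking. Competition in 1 mL of 40% EtOH: fibrils 10-50 nM final, radiotracer 0.05 nM, inhibitors 10^-5 to 10^-10 M. Nonspecific binding with 2 µM thioflavin-T. Incubated 3 h at room temperature, then GF/B filtration with 10% ethanol washes and gamma counting. Ki from nonlinear regression.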

Amyloid-beta precursor protein, sequence (P05067 whole entry): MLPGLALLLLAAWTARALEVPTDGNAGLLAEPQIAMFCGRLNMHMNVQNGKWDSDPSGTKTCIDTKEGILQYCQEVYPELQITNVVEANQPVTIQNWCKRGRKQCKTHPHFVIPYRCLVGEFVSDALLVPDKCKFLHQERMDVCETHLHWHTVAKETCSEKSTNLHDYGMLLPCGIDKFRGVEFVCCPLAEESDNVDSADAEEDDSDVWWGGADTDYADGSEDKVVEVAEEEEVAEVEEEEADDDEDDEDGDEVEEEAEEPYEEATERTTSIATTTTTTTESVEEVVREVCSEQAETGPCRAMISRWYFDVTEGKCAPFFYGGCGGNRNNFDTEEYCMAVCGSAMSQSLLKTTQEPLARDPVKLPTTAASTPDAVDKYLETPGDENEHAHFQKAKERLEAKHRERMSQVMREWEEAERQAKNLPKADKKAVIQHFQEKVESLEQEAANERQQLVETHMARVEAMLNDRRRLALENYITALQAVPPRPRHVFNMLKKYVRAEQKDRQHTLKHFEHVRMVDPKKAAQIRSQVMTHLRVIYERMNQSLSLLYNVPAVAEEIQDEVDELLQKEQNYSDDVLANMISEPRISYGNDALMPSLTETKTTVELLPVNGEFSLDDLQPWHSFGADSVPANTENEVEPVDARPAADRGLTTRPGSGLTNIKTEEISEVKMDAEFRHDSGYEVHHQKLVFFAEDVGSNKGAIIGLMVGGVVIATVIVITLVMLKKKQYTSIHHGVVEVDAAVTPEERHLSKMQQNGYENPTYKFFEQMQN

The term Ki denotes a measure of affinity in units of concentration, obtained from inhibition or displacement. Lower therefore signals a stronger hold on the target. `CN(C)c1ccc2nc(-c3ccc(Br)cc3)cn2c1` showed a Ki of 0.339 µM.
`CN(C)c1ccc(-c2nc3ccc(I)cn3c2I)cc1` yielded an inhibition constant Ki of over 2 µM.
